RGS4 pot: RGS4 potentiation or activation; HEK293 M3R/inducible RGS4, carbachol calcium flux Fluo4; stronger effect = lower value; B-score at 10 µM; 310,000 compounds, 0.92% hits; AID 463111;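 active means B-score of the integrated calcium signal more than 4 SD below the library mean, with starting fluorescence not abnormally high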;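 further: negative B-score means reduced calcium response which marks RGS4 activation or potentiation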
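Assay system: Inducible-RGS4 HEK293 cells carrying M3 receptor | Schedule: Compound preincubation 20 min at room temperature before agonist | Signal: Kinetic calcium fluorescence imaging with Fluo4-AM dye, 2 µM | Read-out basis: B score from integrated fluorescence ratio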
MrgX1 PAM: allosterically activates human MrgX1 receptor signaling; Q96LB2; MrgX1-HEK293, Fluo-4 calcium flux, FDSS; stronger effect = higher value; B-score at 10 µM; 310,000 compounds, 0.63% hits;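 active means plate-corrected calcium response at least 3 library SD above typical, normal starting fluorescence, not activating the receptor alone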;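 further: compound read alongside a low EC10 to EC30 dose of BAM8-22 agonist; peak minus trough fluorescence over baseline measured at the second addition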
Target sequence (Q96LB2 whole entry, looked up): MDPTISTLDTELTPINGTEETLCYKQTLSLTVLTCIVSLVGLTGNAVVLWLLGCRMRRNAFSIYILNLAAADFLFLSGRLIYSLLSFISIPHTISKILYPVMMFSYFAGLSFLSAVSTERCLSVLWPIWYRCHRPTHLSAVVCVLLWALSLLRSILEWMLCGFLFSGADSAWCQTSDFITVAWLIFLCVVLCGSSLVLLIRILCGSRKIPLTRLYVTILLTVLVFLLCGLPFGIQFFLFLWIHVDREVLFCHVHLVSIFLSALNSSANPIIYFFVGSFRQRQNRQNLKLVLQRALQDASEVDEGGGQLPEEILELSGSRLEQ
RGS4 block: inhibitors of human RGS4. HEK293 M3R/RGS4 inducible, Fluo-4 calcium flux; stronger effect = higher value; triggered by carbachol at its EC20. 310,000 compounds, 0.45% hits. AID 463165. P49798. B-score at 10 µM;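 active means B-score, a plate-corrected calcium signal, over three deviations above library mean, with baseline fluorescence within five deviations of library mean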;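 further: RGS4 expression induced by doxycycline in cells with stable M3 receptor; B-score is computed from the integrated fluorescence ratio over baseline after carbachol; higher B-score means a larger calcium signal and so more RGS4 inhibition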
Target sequence (P49798 whole entry, looked up): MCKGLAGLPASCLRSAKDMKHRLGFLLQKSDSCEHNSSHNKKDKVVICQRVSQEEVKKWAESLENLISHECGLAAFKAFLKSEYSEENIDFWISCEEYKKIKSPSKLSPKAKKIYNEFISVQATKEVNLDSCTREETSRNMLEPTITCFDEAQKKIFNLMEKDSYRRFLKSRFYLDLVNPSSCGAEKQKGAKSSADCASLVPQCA
MrgX1 ag: agonists of human MrgX1 receptor. Q96LB2. MrgX1-HEK293 cells, Fluo-4 calcium fluorescence, agonist mode; stronger effect = higher value. B-score at 10 µM. 310,000 compounds, 0.44% hits. AID 588627;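 active means calcium response B-score plate-corrected fluorescence ratio at least 3 library SD, with starting fluorescence B-score inside 5 SD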
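times = overnight plating, then 30 min 37 °C plus 30 min room-temperature dye loading | assay system = stable human MrgX1 HEK293 cell line | input = fifteen thousand cells per well | signal = kinetic calcium dye fluorescence, Fluo-4 NW | dosing = compound delivered in addition one of three | read-out = B-scored fluorescence response ratio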
MrgX1 antagonist: blocks BAM8-22 activation of human MrgX1 receptor; 310,000 compounds, 1.3% hits; B-score at 10 µM; MRGX1-HEK293 calcium flux, Fluo-4, BAM8-22 antagonism; stronger effect = lower value; AID 588676;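 active means calcium-response B-score plate-corrected more than 3 library SD below zero, starting fluorescence within 5 deviations, no agonist response on first addition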;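 further: peak minus trough fluorescence over baseline after final BAM8-22 challenge near maximal dose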
RGS4 inh valid: RGS4 inhibitor validation; 1,700 compounds, 65% hits; HEK293 M3R/RGS4, carbachol calcium Fluo-4 fluorescence; carbachol added at its EC20; 0 = buffer wells, 100 = carbachol control; calcium response, % at 10 µM; shares compounds with RGS4 block;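 active means duplicate-averaged calcium response above the buffer-only control mean plus 5 SD of those controls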;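 further: integrated fluorescence ratio F max minus min over baseline F0; higher response in RGS4-induced cells means RGS4 inhibition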
RGS4 uninduced: non-induced cell nonspecific activity of RGS4 inhibitors. shares compounds with RGS4 block. HEK293 M3R non-induced, carbachol calcium Fluo-4; submaximal (EC20) carbachol stimulus; buffer wells 0%, carbachol control wells 100%. activity (percent), % at 10 µM. 1,900 compounds, 20% hits. AID 493000; call rule not given here;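 further: RGS4 induction absent so cells express M3R without RGS4; higher means more calcium signal and flags a non-specific hit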
RGS4 inh ctr2: second counter-screen for RGS4 inhibitors: non-induced cells without carbachol; HEK293 M3R/RGS4 non-induced, Fluo-4 calcium, no carbachol; normalised: buffer wells 0%, carbachol wells 100%; calcium response (agonist-mode artifact), % at 10 µM; shares compounds with RGS4 block; 1,900 compounds, 22% hits; AID 493001;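 active means duplicate-averaged calcium rise in uninduced cells above buffer wells' mean plus 5 SD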
Numbers stand for hits; 0 = inactive; - = not tested or not shown. A selection: hits, their analogues and other compounds. The true share with any hit is near 3.5%.

SMILES	RGS4 pot	MrgX1 PAM	RGS4 block	MrgX1 ag	MrgX1 antagonist	RGS4 inh valid	RGS4 uninduced	RGS4 inh ctr2
Cc1onc(-c2ccccc2)c1C(=O)NCc1ccc2c(c1)OCO2	0	0	0	0	0	-	-	-
NC(=O)CNc1n[nH]c(=S)[nH]c1=O	0	0	0	0	0	-	-	-
CCCc1cc(=O)[nH]c(SCC(=O)NCCC2=CCCCC2)n1	0	0	0	0	0	-	-	-
Cc1ncc(CO)c2c1Oc1nc(-c3ccccc3)nc(SCC(=O)N3CCOCC3)c1C2	0	0	0	0	0	-	-	-
Cc1ccc2c(c1)c1c(n2CC(O)Cn2c(C)nc3ccccc32)/C(=N\O)CCC1 (stereo not drawn)	0	0	15	0	0	42%	0	0
Cc1ccc(/C=C/C(=O)NC2CCCCCCC2)o1	0	0	8.83	0	0	22.5%	0	0
COc1ccc(CNC(C)C(=O)Nc2ccc3ccccc3c2)cc1OC (stereo not drawn)	0	0	0	0	0	-	-	-
Cc1ccc(C(=O)N/C(=C\c2ccccc2)C(=O)NCCCn2ccnc2)cc1	0	0	0	0	0	-	-	-
N#C/C(=C\c1ccc[nH]1)Sc1nc2ccccc2s1	0	0	0	0	0	-	-	-
CCOC(=O)[C@@H]1[C@H]2COc3ccccc3[C@@H]2N2C(=O)N(c3ccc(C)cc3)C(=O)[C@]12C	0	0	0	0	0	-	0	0
CCOc1cc(CNCc2ccccc2)ccc1OCc1ccc(Cl)cc1	0	0	0	0	0	-	-	-
Cc1nn2c(-c3ccccc3)ccnc2c1Br	0	0	0	0	0	0	0	0
COC(=O)C1CCN(Cc2cc(=O)oc3cc(C)c(Cl)cc23)CC1	0	0	12	0	0	16%	0	0
CCCCn1c(SCC(=O)Nc2ccc(OC)cc2)nc2ccc(N3CCOCC3)cc2c1=O	0	0	0	0	0	-	-	-
COC(=O)CNc1cc(S(=O)(=O)N2CCCCC2)ccc1Oc1ccc(C(=O)OC)cc1	0	0	0	0	0	-	-	-
COc1cccc(OC)c1NC(=O)c1nc2c(nnn2Cc2ccccc2Cl)c(=O)[nH]1	0	0	5.5	0	0	14%	0	0
Cc1c(C(=O)O)sc2nc(-c3cccs3)cc(C(F)(F)F)c12	0	0	0	0	0	-	-	-
N#Cc1c(-c2ccco2)cc(-c2ccc(F)cc2)nc1N	0	0	6.3	0	0	7.0%	0	24%
S=c1[nH]nc(-c2cc(-c3ccsc3)n[nH]2)n1-c1cccc2ccccc12	0	0	6.1	0	0	11%	0	0
COc1cc(/C=C2/S/C(=N/S(=O)(=O)Cc3ccccc3)NC2=O)c([N+](=O)[O-])cc1OC	0	0	0	0	0	0	0	0
CCOc1ccc(NC(=O)COC(=O)COc2cccc3c2OC(C)(C)C3)cc1	0	0	0	0	0	-	-	-
CSc1c(C#N)c(N)c(C#N)c2c1COC(C)(C)C2	0	0	5.8	0	0	5.5%	0	0
Cc1cccc(-c2c3c(nc4c2c(=O)n(C)c(=O)n4C)-c2ccccc2C3O)c1 (stereo not drawn)	0	0	0	0	0	-	-	-
Cc1cc(O)c(C(=O)/C=C/c2cccc([N+](=O)[O-])c2)c(=O)o1	0	0	4.7	0	0	30%	0	0
Cc1cc2c3c(c1)C(C)CC(C)(C)N3C(=O)C2=O (stereo not drawn)	0	0	0	0	0	-	-	-
SMILES	RGS4 pot	MrgX1 PAM	RGS4 block	MrgX1 ag	MrgX1 antagonist	RGS4 inh valid	RGS4 uninduced	RGS4 inh ctr2
Nc1c(C(=O)O)cnc2c(-c3ccc(Cl)cc3)cnn12	0	0	7.7	0	0	24%	31%	0
CCC(C)c1ccccc1NC(=O)COC(=O)c1ccc2c(c1)S(=O)(=O)c1ccccc1C2=O (stereo not drawn)	0	0	0	0	0	-	-	-
Cc1nn(Cc2cccc(C(=O)N3CCCC(C)C3)c2)c(C)c1[N+](=O)[O-] (stereo not drawn)	0	0	0	0	0	-	-	-
O=c1c2ccccc2nc(/C=C/c2cc(Br)ccc2O)n1CCO	0	0	0	0	0	-	-	-
Cc1ccc(S(=O)(=O)N(CC(=O)N=Nc2c(O)[nH]c3ccccc23)c2cccc(C)c2)cc1	0	0	0	0	0	-	-	-
COc1cc(NS(=O)(=O)c2ccc(Nc3nc(-c4ccccc4)cs3)cc2)nc(OC)n1	0	0	7.96	0	0	18.5%	0	0
CCOc1ccccc1/C=C(\C#N)C(=O)Nc1cccc(C(=O)O)c1	0	0	5	0	0	14%	0	0
Cc1ccccc1NC(=S)N1CCN(Cc2ccc3c(c2)OCO3)CC1	0	0	0	0	0	-	-	-
CCN(CC)CCNC(=S)NC(=O)c1cn(-c2ccccc2)nc1-c1ccc(OC)cc1	0	0	0	0	0	-	-	-
CCOC(=O)c1cnc(-c2ccccc2)nc1N(C)C	0	0	0	0	0	-	-	-
Cc1ccc(CC(=O)N2CC(C)OC(C)C2)cc1 (stereo not drawn)	0	0	0	0	0	-	-	-
O=C(Cc1ccc(Br)c2ccccc12)N/N=C/c1ccccn1	0	0	5	0	0	62%	0	0
CCc1cc(-c2n[nH]c(C)c2-c2nc(C)cs2)c(O)cc1OC	0	0	5.3	0	0	9.5%	0	0
Cc1cc(N2C(=O)C(O)=C(C(=O)c3cc4ccccc4o3)C2c2ccc(OC(C)C)cc2)no1 (stereo not drawn)	0	0	0	0	0	-	-	-
Cc1ccc(CN2CCN(c3cccc4[nH]ccc34)CC2)cc1	0	0	0	0	0	-	-	-
O=C(NCCCN1CCCC1)c1ccc2c(c1)N(Cc1ccccc1F)C(=O)c1ccccc1S2=O (stereo not drawn)	0	0	0	0	0	-	-	-
O=C1Nc2ccccc2/C1=C/C(=O)c1cccs1	0	0	7.13	0	0	13.5%	0	0
O=C1CCc2cc(S(=O)(=O)NCCc3ccccc3)cc3c2N1CC3	0	0	0	0	0	-	-	-
CN1CCN(CC#CCC(O)(c2ccccc2)c2ccccc2)CC1	0	0	0	0	0	-	-	-
O=C(CCNc1ccc(Cc2ccncc2)cc1)c1cccc([N+](=O)[O-])c1	0	0	0	0	0	-	-	-
